According to article PMC11954587 (JAC-Antimicrobial Resistance, 2025):
Entries after “also recorded” stand apart in the source; their conditions may differ. Where two headings read alike, the source gives them in different places. Residues, ends and D or L forms follow the SMILES beside them.

Experiments:
[1] = tested on: multi-drug-resistant Gram-negative bacteria; assay type: in vivo, human; conditions: for Microbiology efficacy (TOC): test of cure visit, 14-days post treatment
In short: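 VAP was diagnosed by positive sputum culture of multi-drug-resistant Gram-negative bacteria plus clinical signs, laboratory tests and CT. Aerosol: 50 mg powder dissolved in 5 mL distilled water, given whole or split into two 25 mg doses, nebulized over 30 min by vibrating mesh device, combined with IV dosing. Outcomes were assessed at end of treatment and test of cure.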

K. pneumoniae = conditions: cited from earlier work
P. aeruginosa strains = conditions: animal model, cited from earlier work
epithelial cells = conditions: in vitro; cited from earlier work
[2] = Adverse events in VAP patients during polymyxin B treatment; assay type: in vivo, human
[3] = cited from earlier work
[4] = patients with bloodstream infections; cited from earlier work
[5] = aerosolized delivery of CMS; cited from earlier work
[6] = four patients during polymyxin B treatment

CC[C@H](C)CCCCC(=O)N[C@@H](CCN)C(=O)N[C@H](C(=O)N[C@@H](CCN)C(=O)N[C@H]1CCNC(=O)[C@H]([C@@H](C)O)NC(=O)[C@H](CCN)NC(=O)[C@H](CCN)NC(=O)[C@H](CC(C)C)NC(=O)[C@@H](Cc2ccccc2)NC(=O)[C@H](CCN)NC1=O)[C@@H](C)O [polymyxin B] (HELM PEPTIDE1{[CC[C@H](C)CCCCC(=O)[*:2]].[Dab].T.[Dab].[Dab].[Dab].[dF].L.[Dab].[Dab].T}$PEPTIDE1,PEPTIDE1,5:R3-11:R2$$$V2.0)
Clinical outcome (EOT and TOC) ([1]; Patient 1, CRKP VAP, inhalation 25 mg + intravenous 50 mg q12h, 5 d): improved | Microbiology efficacy (TOC) ([1]; Patient 1, organism found): CRKP | Microbiology efficacy (TOC) ([1]; Patient 2): negative | Note (sputum culture during treatment) ([1]; Patient 3, inhalation 25 mg + intravenous 75 mg q12h): CRKP and CRPA were negative after treatment for 6 days, then Serratia marcescens and Chryseobacterium meningosepticum showed positive | Microbiology efficacy (TOC) ([1]; Patient 3): CRKP and CRPA negative | Clinical outcome (EOT and TOC) ([1]; Patient 4, CRE (E. cloacae) VAP, inhalation 25 mg + intravenous 75 mg q12h, 11 d): improved | Microbiology efficacy (TOC) ([1]; Patient 4): negative | clinical improvement or cure / alleviation of clinical symptoms (patients) ([1]; four VAP patients, aerosolized and intravenous polymyxin B): Three of the patients exhibited alleviation of clinical symptoms; also recorded: three of them reaching clinical improvement or cure | bacterial eradication (patients) ([1]; four VAP patients, aerosolized and intravenous polymyxin B, sputum culture): All four patients achieved bacterial eradication | eradication rate of K. pneumoniae (K. pneumoniae; aerosol 50 mg twice a day (with intravenous), P < 0.003): 92.1% | eradication rate of K. pneumoniae (K. pneumoniae; intravenous treatment alone): 70.1% | maximum ELF concentrations (P. aeruginosa strains; aerosolized): 184.0 ± 35.1 mg/L | lung histopathology (P. aeruginosa strains; at maximum ELF concentrations 184.0 ± 35.1 mg/L): reduced lung inflammation and preserved lung epithelial integrity | concentration that induced toxic metabolic response perturbations (epithelial cells): 1000 µM | Adverse events ([2]; Patient 1, inhalation 25 mg + intravenous 50 mg q12h, 5 d): none | Adverse events ([2]; Patient 2, inhalation 25 mg + intravenous 100 mg q12h, 5 d): none | Adverse events ([2]; Patient 3, inhalation 25 then 50 mg + intravenous 75 mg q12h, 12 d): hyperpigmentation | Adverse events ([2]; Patient 4, inhalation 25 mg + intravenous 75 mg q12h, 11 d): hyperpigmentation | nephrotoxicity [2, 6]: No cases of nephrotoxicity | neurotoxicity [2, 6]: no reports of neurotoxicity | hyperpigmentation (number of patients) ([2]; of four patients): two patients | chest CT imaging ([2]; patients, combined aerosol and intravenous treatment): recovery of chest CT imaging | cure and improved rates ([3]; aerosol doses of 50 mg twice a day, VAP patients): 95% | clinical outcome ([3]; inhaled polymyxin B, pneumonia patients): favourable clinical outcome of cure and improvement | elimination half-life [4]: 12.5 ± 3.11 h

colistimethate [CMS]
rate of clinical cure (OR) [5]: 1.61 | rate of microbiological eradication (OR) [5]: 1.37
